Experimental data from ChEMBL document CHEMBL1143313, “Synthesis of novel 4,6-di(substituted)amino-1,2-dihydro-1,3,5-triazine derivatives as topical antiseptic agents” (2009).

Experiments:
Format in all cases: functional
[1] = tested on: Staphylococcus aureus; experiment: Bactericidal activity against methicillin-resistant Staphylococcus aureus 97-115 preincubated for 1 min before addition of growth medium measured after 40 to 48 hrs
Summary of the method: (§1)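 Read-out is the minimal bactericidal concentration (MBC), taken after 1, 3 and 5 min contact of compound with the test organism.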

[2] = tested on: Pseudomonas aeruginosa; experiment: Bactericidal activity against Pseudomonas aeruginosa PAO1 preincubated for 1 min before addition of growth medium measured after 40 to 48 hrs
[3] = tested on: Staphylococcus aureus; experiment: Bactericidal activity against methicillin-resistant Staphylococcus aureus 97-53 preincubated for 5 mins before addition of growth medium measured after 40 to 48 hrs; summary of the method: as §1
[4] = tested on: Escherichia coli; experiment: Bactericidal activity against Escherichia coli NIHJ JC-2 preincubated for 3 mins before addition of growth medium measured after 40 to 48 hrs
[5] = tested on: Staphylococcus aureus; experiment: Bactericidal activity against methicillin-resistant Staphylococcus aureus KM 97-108 preincubated for 5 mins before addition of growth medium measured after 40 to 48 hrs; summary of the method: as §1
[6] = tested on: Enterococcus; experiment: Bactericidal activity against vancomycin-resistant Enterococcus 49 preincubated for 1 min before addition of growth medium measured after 40 to 48 hrs; summary of the method: as §1
[7] = tested on: Staphylococcus aureus; experiment: Bactericidal activity against Staphylococcus aureus 209PJC preincubated for 1 min before addition of growth medium measured after 40 to 48 hrs
[8] = tested on: Staphylococcus aureus; experiment: Antibacterial activity against Staphylococcus aureus 209PJC after 24 hrs
Summary of the method: (§2)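 Value is the minimal inhibitory concentration (MIC) against the test organism, read after 24 h of incubation.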

[9] = tested on: Staphylococcus aureus; experiment: Bactericidal activity against methicillin-resistant Staphylococcus aureus 97-115 preincubated for 5 mins before addition of growth medium measured after 40 to 48 hrs; summary of the method: as §1
[10] = tested on: Pseudomonas aeruginosa; experiment: Bactericidal activity against Pseudomonas aeruginosa PAO1 preincubated for 5 mins before addition of growth medium measured after 40 to 48 hrs
[11] = tested on: Staphylococcus aureus; experiment: Bactericidal activity against Staphylococcus aureus 209PJC preincubated for 3 mins before addition of growth medium measured after 40 to 48 hrs
[12] = tested on: Staphylococcus aureus; experiment: Bactericidal activity against methicillin-resistant Staphylococcus aureus 97-53 preincubated for 3 mins before addition of growth medium measured after 40 to 48 hrs; summary of the method: as §1
[13] = tested on: Escherichia coli; experiment: Bactericidal activity against Escherichia coli NIHJ JC-2 preincubated for 1 min before addition of growth medium measured after 40 to 48 hrs
[14] = tested on: Staphylococcus aureus; experiment: Bactericidal activity against methicillin-resistant Staphylococcus aureus KM 97-108 preincubated for 1 min before addition of growth medium measured after 40 to 48 hrs; summary of the method: as §1
[15] = tested on: Pseudomonas aeruginosa; experiment: Bactericidal activity against Pseudomonas aeruginosa 12 preincubated for 1 min before addition of growth medium measured after 40 to 48 hrs
[16] = tested on: Escherichia coli; experiment: Bactericidal activity against Escherichia coli NIHJ JC-2 preincubated for 5 mins before addition of growth medium measured after 40 to 48 hrs
[17] = tested on: Enterococcus; experiment: Bactericidal activity against vancomycin-resistant Enterococcus 49 preincubated for 3 mins before addition of growth medium measured after 40 to 48 hrs; summary of the method: as §1
[18] = tested on: Staphylococcus aureus; experiment: Bactericidal activity against methicillin-resistant Staphylococcus aureus 97-53 preincubated for 1 min before addition of growth medium measured after 40 to 48 hrs; summary of the method: as §1
[19] = tested on: Staphylococcus aureus; experiment: Bactericidal activity against methicillin-resistant Staphylococcus aureus 97-115 preincubated for 3 mins before addition of growth medium measured after 40 to 48 hrs; summary of the method: as §1
[20] = tested on: Pseudomonas aeruginosa; experiment: Bactericidal activity against Pseudomonas aeruginosa 12 preincubated for 5 mins before addition of growth medium measured after 40 to 48 hrs
[21] = tested on: Pseudomonas aeruginosa; experiment: Bactericidal activity against Pseudomonas aeruginosa PAO1 preincubated for 3 mins before addition of growth medium measured after 40 to 48 hrs
[22] = tested on: Pseudomonas aeruginosa; experiment: Bactericidal activity against Pseudomonas aeruginosa 12 preincubated for 3 mins before addition of growth medium measured after 40 to 48 hrs
[23] = tested on: Enterococcus; experiment: Bactericidal activity against vancomycin-resistant Enterococcus 49 preincubated for 5 mins before addition of growth medium measured after 40 to 48 hrs; summary of the method: as §1
[24] = tested on: Staphylococcus aureus; experiment: Bactericidal activity against Staphylococcus aureus 209PJC preincubated for 5 mins before addition of growth medium measured after 40 to 48 hrs
[25] = tested on: Staphylococcus aureus; experiment: Antibacterial activity against methicillin-resistant Staphylococcus aureus 97-115 after 24 hrs
Summary of the method: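 Read-out is the minimal inhibitory concentration (MIC), taken after 24 h incubation with the test organism.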

[26] = tested on: Staphylococcus aureus; experiment: Bactericidal activity against methicillin-resistant Staphylococcus aureus KM 97-108 preincubated for 3 mins before addition of growth medium measured after 40 to 48 hrs; summary of the method: as §1
[27] = tested on: Escherichia coli; experiment: Antibacterial activity against Escherichia coli NIHJ JC-2 after 24 hrs; summary of the method: as §2
[28] = tested on: Pseudomonas aeruginosa; experiment: Antibacterial activity against Pseudomonas aeruginosa PAO1; summary of the method: as §2

N=C(NCCCCCCNC(=N)NC(=N)Nc1ccc(Cl)cc1)NC(=N)Nc1ccc(Cl)cc1.O=C(O)[C@H](O)[C@@H](O)[C@H](O)[C@H](O)CO
MBC [1]: 1000 mg/L | MBC [2]: > 500 mg/L | MBC [3]: 250 mg/L | MBC [4]: 31.3 mg/L | MBC [5]: 500 mg/L | MBC [6]: > 1000 mg/L | MBC [7]: 62.5 mg/L | MIC [8]: 0.2 mg/L | MBC [9]: 125 mg/L | MBC [10]: > 500 mg/L | MBC [11]: 62.5 mg/L | MBC [12]: 250 mg/L | MBC [13]: 62.5 mg/L | MBC [14]: 500 mg/L | MBC [15]: 125 mg/L | MBC [16]: 15.6 mg/L | MBC [17]: > 1000 mg/L | MBC [18]: 500 mg/L | MBC [19]: 250 mg/L | MBC [20]: 31.3 mg/L | MBC [21]: > 500 mg/L | MBC [22]: 31.3 mg/L | MBC [23]: > 1000 mg/L | MBC [24]: 62.5 mg/L | MIC [25]: 3.1 mg/L | MBC [26]: 500 mg/L | MIC [27]: 1.6 mg/L | MIC [28]: 50 mg/L

CC(=O)O.CCCCCCCCNC1=NC(NCCCCC)=NC(C)(C)N1
MBC [1]: 6.3 mg/L | MBC [2]: 6.3 mg/L | MBC [4]: 6.3 mg/L | MBC [7]: 3.1 mg/L | MIC [8]: 1.6 mg/L | MBC [9]: 3.1 mg/L | MBC [10]: 3.1 mg/L | MBC [11]: 3.1 mg/L | MBC [13]: 12.5 mg/L | MBC [16]: 6.3 mg/L | MBC [19]: 3.1 mg/L | MBC [21]: 3.1 mg/L | MBC [24]: 3.1 mg/L | MIC [25]: 1.6 mg/L | MIC [27]: 25 mg/L | MIC [28]: 25 mg/L

CC(=O)O.CCCCCCCCNC1=NC(C)(C)NC(NCCCC)=N1
MBC [1]: 25 mg/L | MBC [2]: 50 mg/L | MBC [4]: 25 mg/L | MBC [7]: 25 mg/L | MIC [8]: 1.6 mg/L | MBC [9]: 12.5 mg/L | MBC [10]: 12.5 mg/L | MBC [11]: 12.5 mg/L | MBC [13]: 50 mg/L | MBC [16]: 12.5 mg/L | MBC [19]: 12.5 mg/L | MBC [21]: 25 mg/L | MBC [24]: 6.3 mg/L | MIC [25]: 3.1 mg/L | MIC [27]: 25 mg/L | MIC [28]: 50 mg/L

CC(=O)O.CCCCCCCCCCCCNC1=NC(C)(C)NC(NCC)=N1
MBC [1]: 25 mg/L | MBC [2]: 3.1 mg/L | MBC [4]: 3.1 mg/L | MBC [7]: 3.1 mg/L | MIC [8]: 0.8 mg/L | MBC [9]: 6.3 mg/L | MBC [10]: 3.1 mg/L | MBC [11]: 3.1 mg/L | MBC [13]: 12.5 mg/L | MBC [16]: 3.1 mg/L | MBC [19]: 12.5 mg/L | MBC [21]: 3.1 mg/L | MBC [24]: 1.6 mg/L | MIC [25]: 1.6 mg/L | MIC [27]: 12.5 mg/L | MIC [28]: 50 mg/L

CC(=O)O.CCCCCCCCNC1=NC(C)(C)NC(NCc2ccc(C)cc2)=N1
MBC [1]: 25 mg/L | MBC [2]: 12.5 mg/L | MBC [3]: 25 mg/L | MBC [4]: 6.3 mg/L | MBC [5]: 25 mg/L | MBC [6]: 25 mg/L | MBC [7]: 6.3 mg/L | MIC [8]: 0.4 mg/L | MBC [9]: 12.5 mg/L | MBC [10]: 3.1 mg/L | MBC [11]: 3.1 mg/L | MBC [12]: 50 mg/L | MBC [13]: 12.5 mg/L | MBC [14]: 50 mg/L | MBC [15]: 6.3 mg/L | MBC [16]: 6.3 mg/L | MBC [17]: 25 mg/L | MBC [18]: 50 mg/L | MBC [19]: 25 mg/L | MBC [20]: 3.1 mg/L | MBC [21]: 6.3 mg/L | MBC [22]: 6.3 mg/L | MBC [23]: 12.5 mg/L | MBC [24]: 3.1 mg/L | MIC [25]: 0.4 mg/L | MBC [26]: 50 mg/L | MIC [27]: 12.5 mg/L | MIC [28]: 12.5 mg/L

CC(=O)O.CCCCCCCCNC1=NC(C)(C)NC(NCCCCCC)=N1
MBC [1]: 12.5 mg/L | MBC [2]: 6.3 mg/L | MBC [3]: 25 mg/L | MBC [4]: 6.3 mg/L | MBC [5]: 25 mg/L | MBC [6]: 25 mg/L | MBC [7]: 12.5 mg/L | MIC [8]: 0.8 mg/L | MBC [9]: 6.3 mg/L | MBC [10]: 1.6 mg/L | MBC [11]: 6.3 mg/L | MBC [12]: 25 mg/L | MBC [13]: 12.5 mg/L | MBC [14]: 50 mg/L | MBC [15]: 3.1 mg/L | MBC [16]: 6.3 mg/L | MBC [17]: 25 mg/L | MBC [18]: 50 mg/L | MBC [19]: 6.3 mg/L | MBC [20]: 1.6 mg/L | MBC [21]: 3.1 mg/L | MBC [22]: 3.1 mg/L | MBC [23]: 12.5 mg/L | MBC [24]: 6.3 mg/L | MIC [25]: 0.8 mg/L | MBC [26]: 25 mg/L | MIC [27]: 12.5 mg/L | MIC [28]: 50 mg/L
